Experimental data taken from ChEMBL document CHEMBL2157987, “Benzimidazole bearing oxadiazole and triazolo-thiadiazoles nucleus: design and synthesis as anticancer agents” (2012).

Assays:
Format in all cases: functional
CAKI-1 = assay: Cytotoxicity against human Caki1 cells after 48 hrs by SRB assay; conditions: CAKI-1, 48 h
How it was run: (§1)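 Five-dose NCI-60 panel screen: cells grown in RPMI 1640 with 5% FBS and 2 mM L-glutamine, preincubated 24 h at 37 °C, 5% CO2. Five 10-fold dilutions, 0.01–100 µM, applied for 48 h. Fixed with cold TCA (10% final), stained with 0.4% SRB, absorbance read at 515 nm. GI50, TGI and LC50 were taken from log concentration versus % growth curves using time-zero plates.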

HCT-15 = assay: Cytotoxicity against human HCT15 cells after 48 hrs by SRB assay; conditions: HCT-15, 48 h; how it was run: as §1
SR = assay: Cytotoxicity against human SR cells after 48 hrs by SRB assay
How it was run: (§2)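 Cells were grown in RPMI 1640 with 5% FBS and 2 mM L-glutamine, then held 24 h at 37 °C and 5% CO2 before dosing. TCA-fixed time-zero plates were kept. Compound was dissolved in DMSO and given at five 10-fold dilutions for 48 h. Cells were fixed with cold TCA (10% final), stained with 0.4% SRB and read at 515 nm. GI50, TGI and LC50 came from Ti/Tz/control growth formulas.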

OVCAR-3 = assay: Cytotoxicity against human OVCAR3 cells after 48 hrs by SRB assay; conditions: OVCAR-3, 48 h; how it was run: as §1
KM12 = assay: Cytotoxicity against human KM12 cells after 48 hrs by SRB assay; conditions: KM12, 48 h; how it was run: as §1
NCI/ADR-RES = assay: Cytotoxicity against human NCI/ADR-RES cells after 48 hrs by SRB assay; how it was run: as §1
SK-MEL-28 = assay: Cytotoxicity against human SK-MEL-28 cells after 48 hrs by SRB assay; conditions: SK-MEL-28, 48 h; how it was run: as §1
MCF7 = assay: Cytotoxicity against human MCF7 cells after 48 hrs by SRB assay; conditions: MCF7, 48 h; how it was run: as §1
COLO 205 = assay: Cytotoxicity against human COLO205 cells after 48 hrs by SRB assay; conditions: COLO 205, 48 h; how it was run: as §1
HCT-116 = assay: Cytotoxicity against human HCT116 cells after 48 hrs by SRB assay; conditions: HCT-116, 48 h; how it was run: as §1
DU-145 = assay: Cytotoxicity against human DU145 cells after 48 hrs by SRB assay; conditions: DU-145, 48 h; how it was run: as §1
U-251 = assay: Cytotoxicity against human U251 cells after 48 hrs by SRB assay; conditions: U-251, 48 h; how it was run: as §2
MDA-MB-435 = assay: Cytotoxicity against human MDA-MB-435 cells after 48 hrs by SRB assay; conditions: MDA-MB-435, 48 h; how it was run: as §1
SF-295 = assay: Cytotoxicity against human SF295 cells after 48 hrs by SRB assay; conditions: SF-295, 48 h; how it was run: as §1
EKVX = assay: Cytotoxicity against human EKVX cells after 48 hrs by SRB assay; how it was run: as §1
SF-539 = assay: Cytotoxicity against human SF539 cells after 48 hrs by SRB assay; conditions: SF-539, 48 h; how it was run: as §1
SK-MEL-5 = assay: Cytotoxicity against human SK-MEL-5 cells after 48 hrs by SRB assay; conditions: SK-MEL-5, 48 h; how it was run: as §1
HT-29 = assay: Cytotoxicity against human HT-29 cells after 48 hrs by SRB assay; conditions: HT-29, 48 h; how it was run: as §1
Hs-578T = assay: Cytotoxicity against human Hs578T cells after 48 hrs by SRB assay; how it was run: as §1
CCRF-CEM = assay: Cytotoxicity against human CCRF-CEM cells after 48 hrs by SRB assay; how it was run: as §1
ACHN = assay: Cytotoxicity against human ACHN cells after 48 hrs by SRB assay; how it was run: as §1
SW-620 = assay: Cytotoxicity against human SW620 cells after 48 hrs by SRB assay; conditions: SW-620, 48 h; how it was run: as §2
[1] = read-out: LC50 (the source's name)
[2] = read-out: pLC50 (the source's name) (converted)

Nc1cc(Br)c(-c2nnc(CCC(=O)c3nc4ccccc4[nH]3)o2)c(Br)c1
GI50 (CAKI-1): 20 µM
LC50 (CAKI-1; read-out: LC50): > 100 µM
TGI (CAKI-1; read-out: TGI): > 100 µM
LC50 (CAKI-1; read-out: pLC50 (converted)): > 100 µM
TGI (CAKI-1; read-out: pTGI): > 100 µM
GI50 (HCT-15): > 100 µM
CC50 (HCT-15; [1]): > 100 µM
TGI (HCT-15; read-out: TGI): > 100 µM
CC50 (HCT-15; [2]): > 100 µM
TGI (HCT-15; read-out: pTGI): > 100 µM
GI50 (SR): 4.17 µM
CC50 (SR; [1]): > 100 µM
TGI (SR; read-out: TGI): > 100 µM
CC50 (SR; [2]): > 100 µM
TGI (SR; read-out: pTGI): > 100 µM
GI50 (OVCAR-3): 2.63 µM
LC50 (OVCAR-3; read-out: LC50): > 100 µM
TGI (OVCAR-3; read-out: TGI): 6.98 µM
LC50 (OVCAR-3; read-out: pLC50 (converted)): > 100 µM
TGI (OVCAR-3; read-out: pTGI (converted)): 6.92 µM
GI50 (KM12): 3.72 µM
CC50 (KM12; [1]): > 100 µM
TGI (KM12; read-out: TGI): 18 µM
CC50 (KM12; [2]): > 100 µM
TGI (KM12; read-out: pTGI (converted)): 18.2 µM
GI50 (NCI/ADR-RES): 22.4 µM
CC50 (NCI/ADR-RES; [1]): > 100 µM
TGI (NCI/ADR-RES; read-out: TGI): > 100 µM
CC50 (NCI/ADR-RES; [2]): > 100 µM
TGI (NCI/ADR-RES; read-out: pTGI): > 100 µM
GI50 (SK-MEL-28): 6.31 µM
CC50 (SK-MEL-28; [1]): > 100 µM
TGI (SK-MEL-28; read-out: TGI): 79 µM
CC50 (SK-MEL-28; [2]): > 100 µM
TGI (SK-MEL-28; read-out: pTGI (converted)): 79.4 µM
GI50 (MCF7): 3.09 µM
CC50 (MCF7; [1]): > 100 µM
TGI (MCF7; read-out: TGI): > 100 µM
CC50 (MCF7; [2]): > 100 µM
TGI (MCF7; read-out: pTGI): > 100 µM
GI50 (COLO 205): 11.7 µM
CC50 (COLO 205; [1]): 80.1 µM
TGI (COLO 205; read-out: TGI): 30.8 µM
CC50 (COLO 205; [2]): 79.4 µM
TGI (COLO 205; read-out: pTGI (converted)): 30.9 µM
GI50 (HCT-116): 8.32 µM
CC50 (HCT-116; [1]): > 100 µM
TGI (HCT-116; read-out: TGI): > 100 µM
CC50 (HCT-116; [2]): > 100 µM
TGI (HCT-116; read-out: pTGI): > 100 µM
GI50 (DU-145): 5.37 µM
LC50 (50% lethal concentration) (DU-145; read-out: LC50): > 100 µM
TGI (DU-145; read-out: TGI): 53.5 µM
LC50 (50% lethal concentration) (DU-145; read-out: pLC50 (converted)): > 100 µM
TGI (DU-145; read-out: pTGI (converted)): 53.7 µM
GI50 (U-251): 3.47 µM
CC50 (U-251; [1]): > 100 µM
TGI (U-251; read-out: TGI): > 100 µM
CC50 (U-251; [2]): > 100 µM
TGI (U-251; read-out: pTGI): > 100 µM
GI50 (MDA-MB-435): 1.55 µM
CC50 (MDA-MB-435; [1]): 8.83 µM
TGI (MDA-MB-435; read-out: TGI): 3.71 µM
CC50 (MDA-MB-435; [2]): 8.91 µM
TGI (MDA-MB-435; read-out: pTGI (converted)): 3.72 µM
GI50 (SF-295): 9.77 µM
CC50 (SF-295; [1]): > 100 µM
TGI (SF-295; read-out: TGI): 35.6 µM
CC50 (SF-295; [2]): > 100 µM
TGI (SF-295; read-out: pTGI (converted)): 35.5 µM
GI50 (EKVX): 22.9 µM
CC50 (EKVX; [1]): > 100 µM
TGI (EKVX; read-out: TGI): > 100 µM
CC50 (EKVX; [2]): > 100 µM
TGI (EKVX; read-out: pTGI): > 100 µM
GI50 (SF-539): 17.4 µM
CC50 (SF-539; [1]): > 100 µM
TGI (SF-539; read-out: TGI): 60.8 µM
CC50 (SF-539; [2]): > 100 µM
TGI (SF-539; read-out: pTGI (converted)): 60.3 µM
GI50 (SK-MEL-5): 14.1 µM
CC50 (SK-MEL-5; [1]): > 100 µM
TGI (SK-MEL-5; read-out: TGI): > 100 µM
CC50 (SK-MEL-5; [2]): > 100 µM
TGI (SK-MEL-5; read-out: pTGI): > 100 µM
GI50 (HT-29): 19.1 µM
CC50 (HT-29; [1]): > 100 µM
TGI (HT-29; read-out: TGI): 83.5 µM
CC50 (HT-29; [2]): > 100 µM
TGI (HT-29; read-out: pTGI (converted)): 83.2 µM
GI50 (Hs-578T): 3.72 µM
CC50 (Hs-578T; [1]): > 100 µM
TGI (Hs-578T; read-out: TGI): 31.7 µM
CC50 (Hs-578T; [2]): > 100 µM
TGI (Hs-578T; read-out: pTGI (converted)): 31.6 µM
GI50 (CCRF-CEM): 3.8 µM
CC50 (CCRF-CEM; [1]): > 100 µM
TGI (CCRF-CEM; read-out: TGI): > 100 µM
CC50 (CCRF-CEM; [2]): > 100 µM
TGI (CCRF-CEM; read-out: pTGI): > 100 µM
GI50 (ACHN): 47.9 µM
LC50 (ACHN; read-out: LC50): > 100 µM
TGI (ACHN; read-out: TGI): > 100 µM
LC50 (ACHN; read-out: pLC50 (converted)): > 100 µM
TGI (ACHN; read-out: pTGI): > 100 µM
GI50 (SW-620): 3.31 µM
CC50 (SW-620; [1]): > 100 µM
TGI (SW-620; read-out: TGI): > 100 µM
CC50 (SW-620; [2]): > 100 µM
TGI (SW-620; read-out: pTGI): > 100 µM
